Test results as given in ChEMBL document CHEMBL1127424, “7-azetidinylquinolones as antibacterial agents. 2. Synthesis and biological activity of 7-(2,3-disubstituted-1-azetidinyl)-4-oxoquinoline- and -1,8-naphthyridine-3-carboxylic acids. Properties and structure-activity relationships of quinolones with an azetidine moiety” (J Med Chem, 1994).
Converted amounts (≈) assume the structure as drawn.

Key:
Klebsiella pneumoniae = assay: In vitro minimum inhibitory concentration to inhibit Klebsiella pneumoniae ATCC 10031; type: functional
Procedure, shortened: (§1)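 Serial 2-fold agar dilution in Mueller Hinton medium, run alongside a reference quinolone. Inoculum adjusted to 10⁸ cfu/mL; compound range 0.007–16 μg/mL.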

Mus musculus [1] = assay: Evaluation of efficacy on systemic infections Staphylococcus aureus HS-93, after oral administration in mice; type: functional
Procedure, shortened: (§2)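 Single oral dose given immediately after infection, one of four doses per group, chosen from in vitro activity. Survival scored after one week. ED50 (total mg/kg protecting 50%) interpolated from survival rates.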

[2] = Solubility (buffer pH 7.4); type: physicochemical; details: read-out: S
Procedure, shortened: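 Excess solid shaken in 0.05 M phosphate buffer pH 7.4 for 24 h at 25 °C. Suspension filtered through 0.22 μm, discarding the first portion. Filtrate diluted in 0.1 N HCl or 0.1 N NaOH and read by UV at the compound's absorbance maximum.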

[3] = AUC (0-4 hr) ug/ml/h; type: ADME, cell-free; set-up: time < 4 hr; concentration or dose not given beside the values; details: plasma
Procedure, shortened: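 Mice dosed once orally at 50 mg/kg; blood taken from groups of six mice at 0.5, 1, 2 and 4 h. Serum drug assayed by disk agar diffusion bioassay (Bacillus subtilis ATCC 6633 on Seed Agar, 37 °C, 18 h), giving total activity.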

Mus musculus [4] = assay: Evaluation of efficacy on systemic infections Escherichia coli HM-42, after oral administration in mice; type: functional; procedure, shortened: as §2
Bacillus cereus = assay: In vitro minimum inhibitory concentration for Bacillus cereus ATCC 11778; type: functional; procedure, shortened: as §1
Morganella morganii = assay: In vitro minimum inhibitory concentration for Morganella morganii ATCC 8019; type: functional; procedure, shortened: as §1
Pseudomonas aeruginosa = assay: In vitro minimum inhibitory concentration for Pseudomonas aeruginosa ATCC 10145; type: functional; procedure, shortened: as §1
Mus musculus [5] = assay: Evaluation of efficacy on systemic infections Pseudomonas aeruginosa HS-116, after oral administration in mice; type: functional; procedure, shortened: as §2
[6] = HPLC capacity factor (k'); type: ADME
Procedure, shortened: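 Ion-pair reversed-phase HPLC on ODS-2 (10 μm) at 45 °C. Mobile phase: 10 mM sodium heptanesulfonate plus 50 mM KH2PO4 (pH 3.5)–methanol 45:55, 1 mL/min. Samples at 100 μg/mL in DMF, injected in duplicate, UV 280 nm. k' = (tR − t0)/t0.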

[7] = tested on: Staphylococcus epidermidis; assay: In vitro minimum inhibitory concentration for Staphylococcus epidermidis ATCC 155-1; type: functional; procedure, shortened: as §1
Enterococcus faecalis [8] = assay: In vitro minimum inhibitory concentration for Streptococcus faecalis ATCC 10541; type: functional; procedure, shortened: as §1
Enterobacter cloacae = assay: In vitro minimum inhibitory concentration for Enterobacter cloacae ATCC 23355; type: functional
Staphylococcus aureus = assay: In vitro minimum inhibitory concentration for Staphylococcus aureus ATCC 25178; type: functional; procedure, shortened: as §1
Bacillus subtilis = assay: In vitro minimum inhibitory concentration for Bacillus subtilis ATCC 6633; type: functional; procedure, shortened: as §1
[9] = Measured ionization constant (pKa); type: physicochemical; details: read-out: pKa1
Procedure, shortened: (§3)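 Spectrophotometric titration at 20 ± 1 °C, 0.1 M ionic strength, pH varied with H2SO4 or NaOH made up in the compound stock. Absorbance followed at compound-specific wavelengths chosen from 200–400 nm scans. pKa1 and pKa2 taken as the inflection points of the two-step absorbance vs pH curve.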

Proteus vulgaris = assay: In vitro minimum inhibitory concentration for Proteus vulgaris ATCC 8427; type: functional; procedure, shortened: as §1
[10] = Dissociation constant (pKa); type: physicochemical; details: read-out: pKa2; procedure, shortened: as §3
Escherichia coli [11] = assay: In vitro minimum inhibitory concentration for Escherichia coli ATCC 10799; type: functional; procedure, shortened: as §1
[12] = Measured inonisation constant (pKa); type: physicochemical; details: read-out: pKa2; procedure, shortened: as §3
Escherichia coli [13] = assay: In vitro minimum inhibitory concentration to inhibit Escherichia coli ATCC 10799; type: functional
Procedure, shortened: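 Serial 2-fold agar dilution on Mueller Hinton medium, run alongside 1b as comparator. Inoculum adjusted to 10⁸ cfu/mL; compound range 0.007 to 16 μg/mL. Incubated 37 °C for 18 h. MIC taken as the lowest concentration preventing visible growth.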

Enterococcus faecalis [14] = assay: microbe, parasite or virus in culture; details: ATCC 10541

Row | Structure (SMILES) | MIC (Klebsiella pneumoniae) [µg/mL] | ED50 (Mus musculus [1]) [mg/kg] | solubility [2] [µg/mL] | AUC [3] [ng·h/mL] | ED50 (Mus musculus [4]) [mg/kg] | MIC (Bacillus cereus) [µg/mL] | MIC (Morganella morganii) [µg/mL] | MIC (Pseudomonas aeruginosa) [µg/mL] | ED50 (Mus musculus [5]) [mg/kg] | Log k' [6] | MIC [7] [µg/mL] | MIC (Enterococcus faecalis [8]) [µg/mL] | MIC (Enterobacter cloacae) [µg/mL] | MIC (Staphylococcus aureus) [µg/mL] | MIC (Bacillus subtilis) [µg/mL] | pKa [9] | MIC (Proteus vulgaris) [µg/mL] | pKa [10] | MIC (Escherichia coli [11]) [µg/mL] | other results
1 | C[C@H]1[C@H](N)CN1c1c(F)cc2c(=O)c(C(=O)O)cn(C3CC3)c2c1Cl | 0.007 (≈ 0.0191 µM) | 9.6 | 12 (≈ 32.8 µM) | 5200 | 2.8 | 0.03 (≈ 0.082 µM) | 0.03 (≈ 0.082 µM) | 0.12 (≈ 0.328 µM) | 38 | 0.1361 | 0.03 (≈ 0.082 µM) | 0.06 (≈ 0.164 µM) | 0.03 (≈ 0.082 µM) | 0.03 (≈ 0.082 µM) | 0.03 (≈ 0.082 µM) | 6.04 | 0.03 (≈ 0.082 µM) | 8.47 | 0.007 (≈ 0.0191 µM) | 
2 | CCNC1CN(c2cc3c(cc2F)c(=O)c(C(=O)O)cn3C2CC2)C1 |  |  |  |  |  |  |  |  |  |  |  |  |  |  |  | 6.48 |  |  |  | pKa [12]: 8.62
3 | C[C@H]1[C@H](N)CN1c1nc2c(cc1F)c(=O)c(C(=O)O)cn2C1CC1 | 0.03 (≈ 0.0903 µM) | 13.8 | 20.3 (≈ 61.1 µM) | 27200 | 3.5 | 0.06 (≈ 0.181 µM) | 0.03 (≈ 0.0903 µM) | 0.5 (≈ 1.5 µM) | 95.4 | -0.0304 | 0.12 (≈ 0.361 µM) | 0.25 (≈ 0.752 µM) | 0.03 (≈ 0.0903 µM) | 0.12 (≈ 0.361 µM) | 0.03 (≈ 0.0903 µM) | 6.26 | 0.06 (≈ 0.181 µM) | 8.31 | 0.03 (≈ 0.0903 µM) | 
4 | C[C@H]1[C@H](N)CN1c1c(F)cc2c(=O)c(C(=O)O)cn(C3CC3)c2c1F | 0.03 (≈ 0.0859 µM) | 9 | 23.2 (≈ 66.4 µM) | 24500 | 2 | 0.06 (≈ 0.172 µM) | 0.03 (≈ 0.0859 µM) | 0.25 (≈ 0.716 µM) | 22.1 | 0.0755 | 0.06 (≈ 0.172 µM) | 0.25 (≈ 0.716 µM) | 0.03 (≈ 0.0859 µM) | 0.06 (≈ 0.172 µM) | 0.03 (≈ 0.0859 µM) | 6.13 | 0.06 (≈ 0.172 µM) | 8.35 | 0.015 (≈ 0.0429 µM) | 
5 | CN[C@H]1CN(c2cc3c(cc2F)c(=O)c(C(=O)O)cn3C2CC2)[C@@H]1C | 0.03 (≈ 0.0869 µM) | 23.3 | 9.2 (≈ 26.6 µM) | 10300 | 2 | 0.12 (≈ 0.347 µM) | 0.06 (≈ 0.174 µM) | 0.5 (≈ 1.45 µM) | 80.4 | 0.179 | 0.06 (≈ 0.174 µM) | 0.25 (≈ 0.724 µM) | 0.03 (≈ 0.0869 µM) | 0.12 (≈ 0.347 µM) | 0.03 (≈ 0.0869 µM) | 6.5 | 0.12 (≈ 0.347 µM) | 8.6 | 0.06 (≈ 0.174 µM) | 
6 | C[C@@H]1[C@@H](N(C)C)CN1c1cc2c(cc1F)c(=O)c(C(=O)O)cn2C1CC1 | 0.06 (≈ 0.167 µM) | 62.1 | 96.3 (≈ 268 µM) | 12100 | 4.5 | 0.5 (≈ 1.39 µM) | 0.5 (≈ 1.39 µM) | 4 (≈ 11.1 µM) | 135 | 0.668 | 0.12 (≈ 0.334 µM) | 4 (≈ 11.1 µM) | 0.5 (≈ 1.39 µM) | 0.25 (≈ 0.696 µM) | 0.06 (≈ 0.167 µM) | 6.29 | 0.5 (≈ 1.39 µM) | 7.9 | 0.5 (≈ 1.39 µM) | 
7 | CCn1cc(C(=O)O)c(=O)c2cc(F)c(N3C[C@@H](N)[C@@H]3C)c(F)c21 | 0.015 (≈ 0.0445 µM) | 5.1 |  |  | 4 | 0.25 (≈ 0.741 µM) | 0.06 (≈ 0.178 µM) | 1 (≈ 2.96 µM) | 56.3 | 0.0145 | 0.12 (≈ 0.356 µM) | 1 (≈ 2.96 µM) | 0.06 (≈ 0.178 µM) | 0.25 (≈ 0.741 µM) | 0.06 (≈ 0.178 µM) |  | 0.25 (≈ 0.741 µM) |  |  | MIC (Escherichia coli [13]): 0.12 µg/mL (≈ 0.356 µM)
8 | O=C(O)c1cn(C2CC2)c2cc(N3CCNCC3)c(F)cc2c1=O [CIPROFLOXACIN] |  | 45.1 |  | 2300 | 3 | 0.25 (≈ 0.754 µM) | 0.06 (≈ 0.181 µM) | 0.12 (≈ 0.362 µM) | 70.3 |  | 0.5 (≈ 1.51 µM) |  |  | 0.25 (≈ 0.754 µM) | 0.06 (≈ 0.181 µM) |  | 0.06 (≈ 0.181 µM) |  |  | MIC (Enterococcus faecalis [14]): 0.5 µg/mL (≈ 1.51 µM)
